ChEMBL document CHEMBL1138429, “Novel carbazole derivatives as NPY Y1 antagonists” (Bioorg Med Chem Lett, 2007)

Legend:
[1] = Plasma clearance in Sprague-Dawley rat at 1 mg/kg, iv; assay type: ADME, organism-based; design: dose 1 mg/kg, route intravenous
Method in brief: (§1)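 Male Sprague–Dawley rats given 1 mg/kg iv as a solution in DMSO/PEG400/H2O 5:50:45. Clearance, half-life, volume of distribution and AUC were derived from the post-dose profile.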

[2] = Half life in Sprague-Dawley rat at 1 mg/kg, iv; assay type: ADME, organism-based; design: dose 1 mg/kg, route intravenous; details: in vivo; method in brief: as §1
[3] = Oral bioavailability in Sprague-Dawley rat at 5 mg/kg, po; assay type: ADME, organism-based; details: in vivo
Method in brief: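 Male Sprague–Dawley rats received 5 mg/kg orally as a methocel suspension. F was calculated from the normalised AUC against the iv (1 mg/kg) dose.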

[4] = Ratio of drug level in […] plasma in Sprague-Dawley rat at 1 mg/kg, iv after 5 mins; assay type: ADME, organism-based; design: dose 1 mg/kg, route intravenous
Method in brief: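 Brain penetration was assessed in male Sprague–Dawley rats dosed iv at 1 mg/kg in DMSO/PEG400/H2O 5:50:45 solution. The partition ratio was measured 5 min after dosing.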

[5] = molecular target: T1, Neuropeptide Y receptor type 1 (Homo sapiens, UniProt P25929); test: Displacement of [125]peptide YY from human recombinant Y1 receptor expressed in CHO cells; assay type: cell-based
T1 sequence (P25929 whole entry): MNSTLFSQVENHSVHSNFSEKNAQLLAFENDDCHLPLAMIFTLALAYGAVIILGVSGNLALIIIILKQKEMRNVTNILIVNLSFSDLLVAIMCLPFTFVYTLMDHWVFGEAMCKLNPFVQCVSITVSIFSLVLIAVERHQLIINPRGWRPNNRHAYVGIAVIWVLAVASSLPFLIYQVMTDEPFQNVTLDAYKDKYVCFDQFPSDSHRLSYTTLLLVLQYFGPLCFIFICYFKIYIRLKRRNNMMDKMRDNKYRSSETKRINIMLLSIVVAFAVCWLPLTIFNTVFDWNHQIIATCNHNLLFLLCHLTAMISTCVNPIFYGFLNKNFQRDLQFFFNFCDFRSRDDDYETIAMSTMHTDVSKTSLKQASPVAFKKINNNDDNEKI

[6] = Ratio of drug level in […] plasma in Sprague-Dawley rat at 1 mg/kg, iv after 5 mins; details: in vivo

SMILES: CN1CCN(C(=O)c2cc(Oc3ccc(Cl)cc3)c3c(c2)c2ccccc2n3C[C@@H]2CCN(C)C[C@@H]2F)CC1
- clearance [1]: 15 mL/min/kg
- half-life [2]: 11 h
- bioavailability [3]: 19%
- blood plasma ratio at 5 min [4]: 4.2
- IC50 [5]: 28 nM

SMILES: O=C(c1cc(Oc2ccc(Cl)cc2)c2c(c1)c1ccccc1n2C[C@@H]1CCNC[C@@H]1F)N1CCC(O)CC1
- IC50 [5]: 7760 nM

SMILES: CN1CCN(C(=O)c2cc(Oc3ccc(Cl)cc3)c3c(c2)c2ccccc2n3C[C@@H]2CCN(C)C[C@H]2F)CC1
- blood plasma ratio at 5 min [4]: 8.2
- IC50 [5]: 95 nM

SMILES: CN1CCN(C(=O)c2cc(Oc3ccc(Cl)cc3)c3c(c2)c2ccccc2n3CC2CCCNC2)CC1 (stereo unspecified)
- IC50 [5]: 107 nM

SMILES: O=C(c1cc(Oc2ccc(Cl)cc2)c2c(c1)c1ccccc1n2C[C@@H]1CCNC[C@H]1F)N1CCN(C2CC2)CC1
- IC50 [5]: 871 nM

SMILES: CN(C)C1CCN(C(=O)c2cc(Oc3ccc(Cl)cc3)c3c(c2)c2ccccc2n3C[C@@H]2CCNC[C@H]2F)C1 (stereo partly specified)
- IC50 [5]: 467 nM

SMILES: CN1CCN(C(=O)c2cc(Oc3ccc(Cl)cc3)c3c(c2)c2ccccc2n3CC2CCN(CC(=O)N(C)C)CC2)CC1
- IC50 [5]: 14 nM

SMILES: CN1CCN(C(=O)c2cc(Oc3ccc(Cl)cc3)c3c(c2)c2ccccc2n3CCCN2CCCCC2)CC1
- IC50 [5]: 50 nM

SMILES: O=C(c1cc(Oc2ccc(Cl)cc2)c2c(c1)c1ccccc1n2C[C@@H]1CCNC[C@@H]1F)N1CCN(CC(F)(F)F)CC1
- IC50 [5]: 9770 nM

SMILES: O=C(c1cc(Oc2ccc(Cl)cc2)c2c(c1)c1ccccc1n2C[C@@H]1CCNC[C@@H]1F)N1CCc2nc[nH]c2C1
- IC50 [5]: 2880 nM

SMILES: CN1CCCC1CCNC(=O)c1cc(Oc2ccc(Cl)cc2)c2c(c1)c1ccccc1n2C[C@@H]1CCNC[C@H]1F (stereo partly specified)
- IC50 [5]: 1860 nM

SMILES: CN(C)CCN(C)C(=O)c1cc(Oc2ccc(Cl)cc2)c2c(c1)c1ccccc1n2C[C@@H]1CCNC[C@H]1F
- IC50 [5]: 191 nM

SMILES: CN(C)C(=O)c1cc(Oc2ccc(Cl)cc2)c2c(c1)c1ccccc1n2C[C@@H]1CCNC[C@H]1F
- IC50 [5]: 12000 nM

SMILES: CN1CCN(C(=O)c2cc(Oc3ccc(Cl)cc3)c3c(c2)c2ccccc2n3C[C@@H]2CCNC[C@@H]2F)CC1
- IC50 [5]: 51 nM

SMILES: O=C(c1cc(Oc2ccc(Cl)cc2)c2c(c1)c1ccccc1n2C[C@@H]1CCNC[C@@H]1F)N1CCn2ccnc2C1
- IC50 [5]: 1910 nM

SMILES: CN1CCN(C(=O)c2cc(Oc3ccc(Cl)cc3)c3c(c2)c2ccccc2n3C[C@@H]2CCNC[C@H]2F)CC1
- IC50 [5]: 53 nM

SMILES: CN1CCC(Cn2c3ccccc3c3cc(C(=O)N4CCN(C)CC4)cc(Oc4ccc(Cl)cc4)c32)CC1
- blood plasma ratio at 5 min [4]: 0.8
- IC50 [5]: 11 nM

SMILES: CN1CCN(C(=O)c2cc(Oc3ccc(Cl)cc3)c3c(c2)c2ccccc2n3C[C@@H]2CCN(C3CC3)C[C@@H]2F)CC1
- IC50 [5]: 186 nM

SMILES: CN(C)CCNC(=O)c1cc(Oc2ccc(Cl)cc2)c2c(c1)c1ccccc1n2C[C@@H]1CCNC[C@H]1F
- IC50 [5]: 50 nM

SMILES: O=C(c1cc(Oc2ccc(Cl)cc2)c2c(c1)c1ccccc1n2C[C@@H]1CCNC[C@@H]1F)N1CCN(CCO)CC1
- IC50 [5]: 832 nM

SMILES: CN1CCN(C(=O)c2cc(Oc3ccc(Cl)cc3)c3c(c2)c2ccccc2n3CC2CCNCC2)CC1
- bioavailability [3]: 0%
- Ratio [6]: 0.12
- IC50 [5]: 16 nM

SMILES: CCN1CCCC1CNC(=O)c1cc(Oc2ccc(Cl)cc2)c2c(c1)c1ccccc1n2C[C@@H]1CCNC[C@H]1F (stereo partly specified)
- IC50 [5]: 263 nM

SMILES: CN1CCN(C(=O)c2cc(Oc3ccc(Cl)cc3)c3c(c2)c2ccccc2n3CC2=C(F)CNCC2)CC1
- IC50 [5]: 43 nM
